From ChEMBL document CHEMBL1671618, “Functional cloning and characterization of the multidrug efflux pumps NorM from Neisseria gonorrhoeae and YdhE from Escherichia coli” (Antimicrob Agents Chemother, 2008)
In brackets after ≈: the same amount, converted by molar mass.

Columns and labels:
Assay type in all cases: functional
Escherichia coli [1] = assay: Antimicrobial activity against AcrAB-deficient Escherichia coli AG100AX harboring pBADomegaydhE plasmid containing Escherichia coli multidrug efflux pump YdhE after 18 to 24 hrs by two fold dilution method
Escherichia coli [2] = assay: Antimicrobial activity against AcrAB-deficient Escherichia coli AG100AX harboring pBADomeganorM plasmid containing Neisseria gonorrhoeae multidrug efflux pump NorM after 18 to 24 hrs by two fold dilution method
Escherichia coli [3] = assay: Antimicrobial activity against AcrAB-deficient Escherichia coli AG100AX harboring pBAD plasmid after 18 to 24 hrs by two fold dilution method
Method in brief: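 Twofold agar dilution on LB agar containing the antimicrobial, inoculum 10⁴ CFU/spot. Growth was scored after 18–24 h at 37°C, and each MIC determination was repeated at least four times.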

For GENTAMICIN, which MIC (Escherichia coli [1]) is on record?
Its MIC is 2.5 µg/mL.

And the MIC (Escherichia coli [2])?
Its MIC is 2.5 µg/mL.

What about the MIC (Escherichia coli [3]) of the same compound?
The MIC was 2.5 µg/mL.

Which MIC (Escherichia coli [1]) does the source give for `Nc1ccc2cc3ccc(N)cc3nc2c1` [PROFLAVINE] here?
Its MIC is 12.5 µg/mL (≈ 59.7 µM).

And the MIC (Escherichia coli [2])?
The MIC was 12.5 µg/mL (≈ 59.7 µM).

And the MIC (Escherichia coli [3])?
The MIC was 6.25 µg/mL (≈ 29.9 µM).

For `CO[C@@H]1[C@@H](OC(N)=O)[C@@H](O)[C@H](Oc2ccc3c(O)c(NC(=O)c4ccc(O)c(CC=C(C)C)c4)c(=O)oc3c2C)OC1(C)C` [NOVOBIOCIN], which MIC (Escherichia coli [1]) is on record?
The MIC was 3.12 µg/mL (≈ 5.1 µM).

And the MIC (Escherichia coli [2])?
The MIC was 3.12 µg/mL (≈ 5.1 µM).

And the MIC (Escherichia coli [3])?
The MIC was 1.56 µg/mL (≈ 2.55 µM).

For `CCn1cc(C(=O)O)c(=O)c2ccc(C)nc21` [NALIDIXIC ACID], which MIC (Escherichia coli [1]) is on record?
The MIC was 0.625 µg/mL (≈ 2.69 µM).

What about the MIC (Escherichia coli [2]) of the same compound?
The MIC was 0.625 µg/mL (≈ 2.69 µM).

And the MIC (Escherichia coli [3])?
The MIC was 0.625 µg/mL (≈ 2.69 µM).

For `CN[C@@H]1[C@H](O[C@H]2[C@H](O[C@H]3[C@H](O)[C@@H](O)[C@H](N=C(N)N)[C@@H](O)[C@@H]3N=C(N)N)O[C@@H](C)[C@]2(O)C=O)O[C@@H](CO)[C@H](O)[C@H]1O` [STREPTOMYCIN], which MIC (Escherichia coli [1]) is on record?
Its MIC is > 50000 µg/mL.

And the MIC (Escherichia coli [2])?
The MIC was > 50000 µg/mL.

What about the MIC (Escherichia coli [3]) of the same compound?
The MIC was > 50000 µg/mL.

For `CCn1cc(C(=O)O)c(=O)c2cc(F)c(N3CCNCC3)nc21` [ENOXACIN], which MIC (Escherichia coli [1]) is on record?
The MIC was 0.063 µg/mL (≈ 0.197 µM).

What about the MIC (Escherichia coli [2]) of the same compound?
Its MIC is 0.063 µg/mL (≈ 0.197 µM).

And the MIC (Escherichia coli [3])?
Its MIC is 0.031 µg/mL (≈ 0.0968 µM).

What does the source list for `CN(C)c1ccc(O)c2c1C[C@H]1C[C@H]3[C@H](N(C)C)C(O)=C(C(N)=O)C(=O)[C@@]3(O)C(O)=C1C2=O` [MINOCYCLINE]?
MIC (Escherichia coli [1]): 0.625 µg/mL (≈ 1.37 µM); MIC (Escherichia coli [2]): 0.625 µg/mL (≈ 1.37 µM); MIC (Escherichia coli [3]): 0.625 µg/mL (≈ 1.37 µM)

For `CN(C)c1ccc(C(=C2C=CC(=[N+](C)C)C=C2)c2ccc(N(C)C)cc2)cc1.[Cl-]` [GENTIAN VIOLET], which MIC (Escherichia coli [1]) is on record?
Its MIC is 2.5 µg/mL.

What about the MIC (Escherichia coli [2]) of the same compound?
Its MIC is 2.5 µg/mL.

And the MIC (Escherichia coli [3])?
The MIC was 0.625 µg/mL.

`COc1cccc2c1C(=O)c1c(O)c3c(c(O)c1C2=O)C[C@@](O)(C(=O)CO)C[C@@H]3O[C@H]1C[C@H](N)[C@H](O)[C@H](C)O1` [DOXORUBICIN] was tested. Which MIC (Escherichia coli [1]) did it give?
Its MIC is 6.25 µg/mL (≈ 11.5 µM).

What about the MIC (Escherichia coli [2]) of the same compound?
Its MIC is 6.25 µg/mL (≈ 11.5 µM).

And the MIC (Escherichia coli [3])?
The MIC was 1.56 µg/mL (≈ 2.87 µM).

`CN[C@H](CC(C)C)C(=O)N[C@H]1C(=O)N[C@@H](CC(N)=O)C(=O)N[C@H]2C(=O)N[C@H]3C(=O)N[C@H](C(=O)N[C@H](C(=O)O)c4cc(O)cc(O)c4-c4cc3ccc4O)[C@H](O)c3ccc(c(Cl)c3)Oc3cc2cc(c3O[C@@H]2O[C@H](CO)[C@@H](O)[C@H](O)[C@H]2O[C@H]2C[C@](C)(N)[C@H](O)[C@H](C)O2)Oc2ccc(cc2Cl)[C@H]1O` [VANCOMYCIN] was tested. Which MIC (Escherichia coli [1]) did it give?
The MIC was 250 µg/mL (≈ 173 µM).

What about the MIC (Escherichia coli [2]) of the same compound?
The MIC was 250 µg/mL (≈ 173 µM).

What about the MIC (Escherichia coli [3]) of the same compound?
The MIC was 250 µg/mL (≈ 173 µM).

`C[n+]1ccc(-c2cc[n+](C)cc2)cc1.[Cl-].[Cl-]` [PARAQUAT DICHLORIDE] was tested. Which MIC (Escherichia coli [1]) did it give?
The MIC was 156 µg/mL.

What about the MIC (Escherichia coli [2]) of the same compound?
Its MIC is 156 µg/mL.

What about the MIC (Escherichia coli [3]) of the same compound?
Its MIC is 156 µg/mL.

`COc1ccc2cc3[n+](cc2c1OC)CCc1cc2c(cc1-3)OCO2.[Cl-]` [BERBERINE CHLORIDE] was tested. Which MIC (Escherichia coli [1]) did it give?
Its MIC is 250 µg/mL.

And the MIC (Escherichia coli [2])?
The MIC was 250 µg/mL.

What about the MIC (Escherichia coli [3]) of the same compound?
Its MIC is 31.2 µg/mL.

How did the MIC (Escherichia coli [1]) turn out when `[Cl-].c1ccc([P+](c2ccccc2)(c2ccccc2)c2ccccc2)cc1` [TETRAPHENYLPHOSPHONIUM CHLORIDE] was run?
Its MIC is 25 µg/mL.

What about the MIC (Escherichia coli [2]) of the same compound?
The MIC was 25 µg/mL.

And the MIC (Escherichia coli [3])?
Its MIC is 12.5 µg/mL.

Which MIC (Escherichia coli [1]) does the source give for `CN(C)[C@@H]1C(O)=C(C(N)=O)C(=O)[C@@]2(O)C(O)=C3C(=O)c4c(O)cccc4[C@@](C)(O)[C@H]3C[C@@H]12` [TETRACYCLINE] here?
Its MIC is 1.25 µg/mL (≈ 2.81 µM).

What about the MIC (Escherichia coli [2]) of the same compound?
The MIC was 1.25 µg/mL (≈ 2.81 µM).

And the MIC (Escherichia coli [3])?
Its MIC is 1.25 µg/mL (≈ 2.81 µM).

Which results are given for `O=C(N[C@H](CO)[C@H](O)c1ccc([N+](=O)[O-])cc1)C(Cl)Cl` [CHLORAMPHENICOL]?
MIC (Escherichia coli [1]): 0.625 µg/mL (≈ 1.93 µM); MIC (Escherichia coli [2]): 0.625 µg/mL (≈ 1.93 µM); MIC (Escherichia coli [3]): 0.625 µg/mL (≈ 1.93 µM)

Which MIC (Escherichia coli [1]) does the source give for `CCn1cc(C(=O)O)c(=O)c2cc(F)c(N3CCNC(C)C3)c(F)c21` (stereo not drawn) [LOMEFLOXACIN] here?
Its MIC is 0.016 µg/mL (≈ 0.0455 µM).

What about the MIC (Escherichia coli [2]) of the same compound?
The MIC was 0.032 µg/mL (≈ 0.0911 µM).

And the MIC (Escherichia coli [3])?
The MIC was 0.016 µg/mL (≈ 0.0455 µM).
